Measured values gathered from unrelated publications.
Lines come from different studies, so protocols differ.
Spike glycoprotein: Spike glycoprotein (Severe acute respiratory syndrome coronavirus 2, UniProt P0DTC2)
SLC18A2: Synaptic vesicular amine transporter (SLC18A2, Homo sapiens, UniProt Q05940)

The Kd of `CC[C@H](C)[C@H](NC(=O)[C@H](CCCCNC(=O)CN(CCNC(=O)CN(CCNC(=O)CN(CCNC(=O)CN(CCNC(=O)[C@H](CCCNC(=N)N)NC(C)=O)C(=O)Cn1ccc(N)nc1=O)C(=O)Cn1cnc2c(=O)[nH]c(N)nc21)C(=O)Cn1cnc2c(=O)[nH]c(N)nc21)C(=O)Cn1ccc(N)nc1=O)NC(=O)[C@H](CC(=O)O)NC(=O)[C@H](CO)NC(=O)[C@@H](NC(=O)[C@H](CCCNC(=N)N)NC(=O)[C@H](CCSC)NC(=O)[C@H](CO)NC(=O)[C@H](C)NC(=O)[C@H](CCC(=O)O)NC(=O)[C@H](C)NC(=O)[C@H](Cc1c[nH]cn1)NC(=O)CNC(=O)[C@H](CC(C)C)NC(=O)[C@H](CCC(=O)O)NC(=O)[C@H](CC(=O)O)NC(=O)[C@H](CC(C)C)NC(=O)[C@H](CC(C)C)NC(=O)[C@H](CCCNC(=N)N)NC(=O)[C@H](CS)NC(=O)[C@H](CCCC(=O)NCCN(CC(=O)NCCN(CC(=O)NCCN(CC(=O)NCCN(CC(=O)N[C@@H](CCCNC(=N)N)C(N)=O)C(=O)Cn1cnc2c(=O)[nH]c(N)nc21)C(=O)Cn1ccc(N)nc1=O)C(=O)Cn1ccc(N)nc1=O)C(=O)Cn1cnc2c(=O)[nH]c(N)nc21)NC(=O)[C@H](CCC(=O)O)NC(=O)[C@H](Cc1ccc(O)cc1)NC(=O)[C@@H](NC(=O)[C@H](CCCCN)NC(=O)[C@H](CCC(N)=O)NC(=O)[C@H](CC(C)C)NC(=O)[C@@H](NC(=O)[C@H](Cc1c[nH]c2ccccc12)NC(=O)[C@H](CCC(=O)O)NC(=O)[C@H](CCCCN)NC(=O)[C@H](CC(=O)O)NC(C)=O)[C@@H](C)CC)[C@@H](C)CC)C(C)C)C(=O)N[C@@H](Cc1ccc(O)cc1)C(=O)N[C@@H](CCC(=O)O)C(=O)N[C@@H](Cc1ccccc1)C(=O)N[C@@H](CCSC)C(=O)N[C@@H](CCCCN)C(=O)N[C@@H](CCCCN)C(N)=O` is reported as 27 nM (Spike glycoprotein; binding; SPR).
For `Cn1c(=O)c2[nH]cnc2n(C)c1=O`, the IC50 was 5600 nM (Solute carrier family 22 member 11 (SLC22A11, Homo sapiens, UniProt Q9NSA0); transporter uptake; inhibitor).
`CCOC(=O)c1ccc(OC(=O)CCCCCN=C(N)N)cc1` gave an IC50 of 316 nM (Plasminogen (PLG, Homo sapiens, UniProt P00747); enzyme activity; inhibitor).
The Ki of `COc1cc(CCNC(C)c2ccccc2O)c(OC)cc1C#N` (stereo not drawn) is reported as 912 nM (Alpha-2A adrenergic receptor (ADRA2A, Homo sapiens, UniProt P08913); cell-free assay; radioligand).
`COc1ccc(C(=O)Nc2ccc3c(c2)C=CCP(=O)(O)O3)cc1` gave a Ki of greater than 10000 nM (Carbonic anhydrase 1 (CA1, Homo sapiens, UniProt P00915); enzyme activity; inhibitor; stopped-flow).
With `O=c1[nH]c2ccccc2n1C1CCN(CCCC(c2ccc(F)cc2)c2ccc(F)cc2)CC1` the IC50 was 386 nM (SLC18A2; transporter uptake; inhibitor; radiometric; cell membranes).
`CC[C@H](C)[C@H](NC(=O)[C@H](CCCCNC(=O)CN(CCNC(=O)CN(CCNC(=O)CN(CCNC(=O)CN(CCNC(=O)[C@H](CCCNC(=N)N)NC(C)=O)C(=O)Cn1ccc(N)nc1=O)C(=O)Cn1cnc2c(=O)[nH]c(N)nc21)C(=O)Cn1cnc2c(=O)[nH]c(N)nc21)C(=O)Cn1ccc(N)nc1=O)NC(=O)[C@H](CC(=O)O)NC(=O)[C@H](CO)NC(=O)[C@@H](NC(=O)[C@H](CCCNC(=N)N)NC(=O)[C@H](CCSC)NC(=O)[C@H](CO)NC(=O)[C@H](C)NC(=O)[C@H](CCC(=O)O)NC(=O)[C@H](C)NC(=O)[C@H](Cc1c[nH]cn1)NC(=O)CNC(=O)[C@H](CC(C)C)NC(=O)[C@H](CCC(=O)O)NC(=O)[C@H](CC(=O)O)NC(=O)[C@H](CC(C)C)NC(=O)[C@H](CC(C)C)NC(=O)[C@H](CCCNC(=N)N)NC(=O)[C@H](CCS)NC(=O)[C@H](CCCC(=O)NCCN(CC(=O)NCCN(CC(=O)NCCN(CC(=O)NCCN(CC(=O)N[C@@H](CCCNC(=N)N)C(N)=O)C(=O)Cn1cnc2c(=O)[nH]c(N)nc21)C(=O)Cn1ccc(N)nc1=O)C(=O)Cn1ccc(N)nc1=O)C(=O)Cn1cnc2c(=O)[nH]c(N)nc21)NC(=O)[C@H](CCC(=O)O)NC(=O)[C@H](Cc1ccc(O)cc1)NC(=O)[C@@H](NC(=O)[C@H](CCCCN)NC(=O)[C@H](CCC(N)=O)NC(=O)[C@H](CC(C)C)NC(=O)[C@@H](NC(=O)[C@H](Cc1c[nH]c2ccccc12)NC(=O)[C@H](CCC(=O)O)NC(=O)[C@H](CCCCN)NC(=O)[C@H](CC(=O)O)NC(C)=O)[C@@H](C)CC)[C@@H](C)CC)C(C)C)C(=O)N[C@@H](Cc1ccc(O)cc1)C(=O)N[C@@H](CCC(=O)O)C(=O)N[C@@H](Cc1ccccc1)C(=O)N[C@@H](CCSC)C(=O)N[C@@H](CCCCN)C(=O)N[C@@H](CCCCN)C(N)=O` has a Kd of 5.2 nM (Spike glycoprotein; binding; SPR).
With `O=C(Nc1ccc2c(c1)C=CCP(=O)(O)O2)c1ccccc1Br` the Ki was greater than 10000 nM (Carbonic anhydrase 2 (CA2, Homo sapiens, UniProt P00918); enzyme activity; inhibitor; stopped-flow).
`O=c1[nH]c2ccccc2n1CCCN1CCC(n2c(=O)[nH]c3cc(Cl)ccc32)CC1` gave an IC50 of 58 nM (SLC18A2; transporter uptake; inhibitor).
